Experimental data from publication PMC4512242 (Nature chemical biology, 2015).
Ends that are not written are not given here.

B5: LynD heterocyclase (cyclodehydratase), full length (enzyme, Lyngbya sp. PCC 8106)
chain: MQSTPLLQIQPHFHVEVIEPKQVYLLGEQANHALTGQLYCQILPLLNGQYTLEQIVEKLDGEVPPEYIDYVLERLAEKGYLTEAAPELSSEVAAFWSELGIAPPVAAEALRQPVTLTPVGNISEVTVAALTTALRDIGISVQTPTEAGSPTALNVVLTDDYLQPELAKINKQALESQQTWLLVKPVGSVLWLGPVFVPGKTGCWDCLAHRLRGNREVEASVLRQKQAQQQRNGQSGSVIGCLPTARATLPSTLQTGLQFAATEIAKWIVKYHVNATAPGTVFFPTLDGKIITLNHSILDLKSHILIKRSQCPTCGDPKILQHRGFEPLKLESRPKQFTSDGGHRGTTPEQTVQKYQHLISPVTGVVTELVRITDPANPLVHTYRAGHSFGSATSLRGLRNTLKHKSSGKGKTDSQSKASGLCEAVERYSGIFQGDEPRKRATLAELGDLAIHPEQCLCFSDGQYANRETLNEQATVAHDWIPQRFDASQAIEWTPVWSLTEQTHKYLPTALCYYHYPLPPEHRFARGDSNGNAAGNTLEEAILQGFMELVERDGVALWWYNRLRRPAVDLGSFNEPYFVQLQQFYRENDRDLWVLDLTADLGIPAFAGVSNRKTGSSERLILGFGAHLDPTIAILRAVTEVNQIGLELDKVPDENLKSDATDWLITEKLADHPYLLPDTTQPLKTAQDYPKRWSDDIYTDVMTCVNIAQQAGLETLVIDQTRPDIGLNVVKVTVPGMRHFWSRFGEGRLYDVPVKLGWLDEPLTEAQMNPTPMPF

How the values were obtained:
[1] = test system: LynD Fusion; assay: Heterocyclization reaction with LynD fusion, MS; type: biochemical, Lyngbya sp. PCC 8106
Outline: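 Enzyme is LynD carrying PatE leader residues 21-38 plus an 11-residue linker at its N-terminus, expressed in E. coli BL21 (DE3) with the His6-tag removed by TEV. Product is read by ESI/MALDI MS or LC-MS […].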

[2] = test system: TruD; assay: Heterocyclization reaction with TruD, LCMS; type: biochemical; conditions: ITACITFCAYDG core peptide, no leader, 16 h
[3] = test system: LynD; assay: Heterocyclization reaction with LynD, MS; type: biochemical, Lyngbya sp. PCC 8106; conditions: LynD wild type; 100 μM PatE′ or variant, 5 μM enzyme, 150 mM NaCl, 10 mM HEPES pH 7.4, 1 mM TCEP, 5 mM ATP, 5 mM MgCl2, 16 h, 37 °C; ESI or MALDI MS
Outline: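 Codon-optimized full-length LynD, with a TEV-cleaved His6-tag, is purified from E. coli BL21 (DE3) by Ni, monoQ and size-exclusion steps. PatE′ (C-terminal His6) comes from inclusion bodies, purified in 8 M urea, then DTT-treated and gel-filtered. 100 μM substrate is reacted with 5 μM enzyme and 5 mM ATP/MgCl2 in HEPES pH 7.4 for 16 h at 37 °C. Heterocycle number is read by ESI or MALDI MS.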

[4] = biological target: B5; assay: ITC
[5] = biological target: T1, LynD R399E (Lyngbya sp. PCC 8106, R399E); assay: ITC
T1 chain: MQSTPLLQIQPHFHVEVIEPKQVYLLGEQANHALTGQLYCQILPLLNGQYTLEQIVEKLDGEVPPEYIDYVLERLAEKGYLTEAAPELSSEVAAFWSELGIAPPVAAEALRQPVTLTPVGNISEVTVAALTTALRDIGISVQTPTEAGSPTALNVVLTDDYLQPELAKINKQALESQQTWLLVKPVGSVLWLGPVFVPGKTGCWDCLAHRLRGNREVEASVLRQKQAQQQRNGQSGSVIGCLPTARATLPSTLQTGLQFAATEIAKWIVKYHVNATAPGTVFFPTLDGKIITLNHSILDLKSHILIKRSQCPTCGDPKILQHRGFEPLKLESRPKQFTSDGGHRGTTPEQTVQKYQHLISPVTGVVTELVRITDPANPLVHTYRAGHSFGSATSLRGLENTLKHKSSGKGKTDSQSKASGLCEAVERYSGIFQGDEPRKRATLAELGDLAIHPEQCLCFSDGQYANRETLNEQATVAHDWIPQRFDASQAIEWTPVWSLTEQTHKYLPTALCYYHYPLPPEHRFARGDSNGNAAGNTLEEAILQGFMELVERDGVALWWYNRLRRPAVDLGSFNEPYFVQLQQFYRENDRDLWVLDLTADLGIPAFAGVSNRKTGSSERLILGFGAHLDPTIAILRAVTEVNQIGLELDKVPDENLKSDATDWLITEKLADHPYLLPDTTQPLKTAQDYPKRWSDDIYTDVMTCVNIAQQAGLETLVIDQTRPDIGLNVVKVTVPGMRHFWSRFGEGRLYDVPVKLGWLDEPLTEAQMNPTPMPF

[6] = biological target: T2, LynD Y67D (Lyngbya sp. PCC 8106, Y67D); assay: ITC
T2 chain: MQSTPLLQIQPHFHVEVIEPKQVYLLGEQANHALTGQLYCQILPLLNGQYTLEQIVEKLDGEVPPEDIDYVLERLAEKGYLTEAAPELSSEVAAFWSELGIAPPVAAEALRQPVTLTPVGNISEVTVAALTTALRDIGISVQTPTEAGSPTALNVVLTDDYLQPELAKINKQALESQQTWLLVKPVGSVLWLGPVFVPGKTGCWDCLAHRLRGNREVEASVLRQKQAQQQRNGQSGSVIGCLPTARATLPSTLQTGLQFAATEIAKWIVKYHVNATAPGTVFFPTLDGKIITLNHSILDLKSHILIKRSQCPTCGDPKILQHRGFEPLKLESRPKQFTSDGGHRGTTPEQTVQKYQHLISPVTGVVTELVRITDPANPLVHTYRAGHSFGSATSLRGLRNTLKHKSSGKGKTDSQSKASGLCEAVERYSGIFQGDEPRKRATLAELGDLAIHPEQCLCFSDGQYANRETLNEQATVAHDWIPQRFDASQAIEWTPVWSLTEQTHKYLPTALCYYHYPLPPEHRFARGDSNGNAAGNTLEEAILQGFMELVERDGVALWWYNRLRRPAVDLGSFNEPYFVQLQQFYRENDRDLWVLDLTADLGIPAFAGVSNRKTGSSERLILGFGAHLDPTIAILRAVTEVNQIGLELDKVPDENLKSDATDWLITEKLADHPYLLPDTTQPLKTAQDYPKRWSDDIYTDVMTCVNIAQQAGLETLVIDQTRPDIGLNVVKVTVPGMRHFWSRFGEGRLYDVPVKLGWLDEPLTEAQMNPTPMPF

[7] = biological target: B5; assay: crystal structure
[8] = biological target: the molecule itself; assay: SEC

Molecule: ITACITFCAYDG
- heterocycles formed in leaderless test peptide ([1]; LynDfusion, ITACITFCAYDG core peptide, no leader, 2 h, LCMS): predominantly 2 heterocycles after just 2 h
- heterocycles formed in leaderless test peptide [2]: only 1 heterocycle is formed

Molecule: MDKKNILPQQGQPVIRLTAGQLSSQLAELSEEALGDAGLEASKITACITFCAYDGELEHHH HHH [PatE′]
- No. of heterocycles [3]: 2
- No. of heterocycles ([1]; LynD Fusion, 100 μM PatE′, 5 μM enzyme, pH 7.4, 5 mM ATP, 5 mM MgCl2, 16 h, 37 °C, ESI or MALDI MS): 2

Molecule: PatE′ E32R (MDKKNILPQQGQPVIRLTAGQLSSQLAELSERALGDAGLEASKITACITFCAYDGELE; not fully specified (C-terminus); cysteine pairing not given here)
- No. of heterocycles [3]: 2

Molecule: PatE′ L26R (MDKKNILPQQGQPVIRLTAGQLSSQRAELSEEALGDAGLEASKITACITFCAYDGELE; not fully specified (C-terminus); cysteine pairing not given here)
- No. of heterocycles [3]: 2

B1: PatE′ (modified PatE precursor peptide with full leader and a single core peptide ITACITFC) (peptide)
chain: MDKKNILPQQGQPVIRLTAGQLSSQLAELSEEALGDAGLEASKITACITFCAYDGELE
- Kd [4]: 1.49 µM
- Kd [5]: 10.7 µM
- Kd [6]: 12.9 µM

B2: PatE′ E32R (peptide)
chain: MDKKNILPQQGQPVIRLTAGQLSSQLAELSERALGDAGLEASKITACITFCAYDGELE
- Kd [4]: 18.4 µM
- Kd [5]: 8.55 µM

B3: PatE′ C51A (peptide)
chain: MDKKNILPQQGQPVIRLTAGQLSSQLAELSEEALGDAGLEASKITACITFAAYDGELE
- binding result [7]: binds

B4: PatE′ L26R (peptide)
chain: MDKKNILPQQGQPVIRLTAGQLSSQRAELSEEALGDAGLEASKITACITFCAYDGELE
- Kd [6]: 15.2 µM

Molecule: B5
- stoichiometry N [8]: 2

B6: LynD fusion protein (PatE leader residues 21-38 and an eleven residue linker on the N-terminus of LynD) (enzyme)
chain: QLSSQLAELSEEALGDAGAGAGAGAGAGAMQSTPLLQIQPHFHVEVIEPKQVYLLGEQANHALTGQLYCQILPLLNGQYTLEQIVEKLDGEVPPEYIDYVLERLAEKGYLTEAAPELSSEVAAFWSELGIAPPVAAEALRQPVTLTPVGNISEVTVAALTTALRDIGISVQTPTEAGSPTALNVVLTDDYLQPELAKINKQALESQQTWLLVKPVGSVLWLGPVFVPGKTGCWDCLAHRLRGNREVEASVLRQKQAQQQRNGQSGSVIGCLPTARATLPSTLQTGLQFAATEIAKWIVKYHVNATAPGTVFFPTLDGKIITLNHSILDLKSHILIKRSQCPTCGDPKILQHRGFEPLKLESRPKQFTSDGGHRGTTPEQTVQKYQHLISPVTGVVTELVRITDPANPLVHTYRAGHSFGSATSLRGLRNTLKHKSSGKGKTDSQSKASGLCEAVERYSGIFQGDEPRKRATLAELGDLAIHPEQCLCFSDGQYANRETLNEQATVAHDWIPQRFDASQAIEWTPVWSLTEQTHKYLPTALCYYHYPLPPEHRFARGDSNGNAAGNTLEEAILQGFMELVERDGVALWWYNRLRRPAVDLGSFNEPYFVQLQQFYRENDRDLWVLDLTADLGIPAFAGVSNRKTGSSERLILGFGAHLDPTIAILRAVTEVNQIGLELDKVPDENLKSDATDWLITEKLADHPYLLPDTTQPLKTAQDYPKRWSDDIYTDVMTCVNIAQQAGLETLVIDQTRPDIGLNVVKVTVPGMRHFWSRFGEGRLYDVPVKLGWLDEPLTEAQMNPTPMPF
- stoichiometry N [8]: 2
